From PubChem BioAssay
An excerpt weighted towards active compounds, which were near 1.8% of everything screened.
M5 ag – human M5 muscarinic receptor agonists, primary screen, CHO-K1 cells, Fluo-8 calcium fluorescence | Muscarinic acetylcholine receptor M5 (Homo sapiens), P08912 | CHO-K1 hM5 cells; 0% DMSO wells, 100% maximal acetylcholine response | activation, % at 3 µM | actives 0.19% (n = 360,000) | AID 624037, 2012;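 active = activation above the run's mean over test compounds plus 3 SD, cut at about 23% in these data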;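 note: signal is peak over basal fluorescence ratio across the kinetic read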
CHRM4 PAM – human M4 muscarinic receptor positive allosteric modulators, primary screen, CHO-K1 cells, Fluo-8 calcium fluorescence; Muscarinic acetylcholine receptor M4 (Homo sapiens), P08173; CHO-K1 hM4/Gqi5, ACh EC20; 0% = ACh EC20, 100% = maximal ACh; activation, % at 3 µM; actives 0.4% (n = 360,000); AID 624126, 2012;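 active = activation above its plate's cutoff, the mean activation of sample wells plus 3 SD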
Target sequence (P08173 whole entry, looked up): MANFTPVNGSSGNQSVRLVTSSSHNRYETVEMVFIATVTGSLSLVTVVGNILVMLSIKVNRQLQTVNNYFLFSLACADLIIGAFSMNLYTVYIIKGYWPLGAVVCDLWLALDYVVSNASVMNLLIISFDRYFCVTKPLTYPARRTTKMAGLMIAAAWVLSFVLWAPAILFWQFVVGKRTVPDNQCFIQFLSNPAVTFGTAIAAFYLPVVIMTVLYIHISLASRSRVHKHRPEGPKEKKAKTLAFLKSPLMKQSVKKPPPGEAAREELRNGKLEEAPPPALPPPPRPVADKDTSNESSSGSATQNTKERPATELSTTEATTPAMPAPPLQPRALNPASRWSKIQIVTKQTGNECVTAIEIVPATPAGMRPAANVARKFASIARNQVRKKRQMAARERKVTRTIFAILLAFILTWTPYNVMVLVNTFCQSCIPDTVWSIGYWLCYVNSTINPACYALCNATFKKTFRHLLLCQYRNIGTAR
M5 antag – human M5 muscarinic receptor antagonists, primary screen, CHO cells, Fluo-8 calcium fluorescence; AID 624040, 2012; inhibition, % at 3 µM; actives 0.59% (n = 360,000); CHO-hM5 cells, ACh EC80;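 active = inhibition above a per-plate cutoff, the mean of that plate's test compounds plus 3 SD, cut at about 27% in these data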;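 note: 0% = acetylcholine EC80 with DMSO and 100% = DMSO without agonist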
CHRM4 antagonist – human M4 muscarinic receptor antagonists, primary screen, CHO cells, Fluo-8 calcium fluorescence; Muscarinic acetylcholine receptor M4 (Homo sapiens), P08173; CHO-hM4 cells, ACh EC80; inhibition, % at 3 µM; actives 0.73% (n = 360,000); AID 624125, 2012;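 active = inhibition above its plate's cutoff, the mean inhibition of sample wells plus 3 SD, cut at about 27% in these data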;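 note: 0% = acetylcholine EC80 with DMSO and 100% = DMSO without agonist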
M5 PAM – human M5 muscarinic receptor positive allosteric modulators, primary screen, CHO-K1 cells, Fluo-8 calcium fluorescence. Muscarinic acetylcholine receptor M5 (Homo sapiens), P08912. actives 0.3% (n = 360,000). CHO-K1 hM5, ACh EC20 PAM; 0% = ACh EC20, 100% = ACh EC100. activation, % at 3 µM. AID 624038, 2012;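 active = activation above the run cutoff, the mean activation of all test compounds plus 3 SD, cut at about 18% in these data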
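Test system: CHO-K1 hM5 cells / Doses: single-point, 3 µM nominal / Times: Post-acetylcholine fluorescence recording 140 s / Technique: Fluo-8 calcium fluorescence / Measure: Max/basal fluorescence ratio as % of EC20–EC100 ACh window / Benchmarks: low control EC20 acetylcholine (0%), high control EC100 acetylcholine (100%) / Replicates: one well per compound, no replicates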
M4 ag – human M4 muscarinic receptor agonists, primary screen, CHO-K1 cells, Fluo-8 calcium fluorescence; activation, % at 3 µM; actives 0.14% (n = 360,000); CHO-K1 hM4/Gqi5; vehicle 0%, full acetylcholine response 100%;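 active = activation above the run mean over all test wells plus 3 SD, cut at about 32% in these data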;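 note: peak over basal fluorescence ratio per well then scaled between controls; 0% = DMSO wells and 100% = acetylcholine at EC100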
* = called active by the depositor.

SMILES	M5 ag	CHRM4 PAM	M5 antag	CHRM4 antagonist	M5 PAM	M4 ag
Cn1c(=O)n(-c2cccc(Cl)c2)c(=O)n1C	1	21	3	40*	0	1
CCN(CC)CCNC(=O)c1ccc(NC(=O)C2CCN(c3ncnc4sc(C)c(C)c34)CC2)cc1	-7	8	2	58*	-4	80*
CCSc1ccc2c(c1)N(CCCN1CCN(C)CC1)c1ccccc1S2	1	-15	15	13	-16	13
O=C(NCc1cccnc1)NC1(C(F)(F)F)Oc2ccccc2O1	-7	-1	-15	-3	40*	0
CC(C)c1ccc(CC(=O)N2CCC2(C)C(=O)Nc2ccc3c(c2)OCO3)cc1 (stereo unspecified)	5	-3	5	-11	-8	12
COc1ccc(S(=O)(=O)N2CCC3(CC2)OCCN3S(=O)(=O)c2cccs2)cc1OC	3	-1	2	-4	4	6
CCOC(=O)C1=C(Nc2ccc(OC)cc2)C(N)=NC1=N	1	-3	-3	-1	2	0
O=C(NCc1ccco1)c1ccc(CN2CCOCC2)cc1	0	3	11	1	19*	0
Cc1n[nH]c(C)c1N1C(=O)c2cccc3c(N4CCCCCC4)ccc(c23)C1=O	76*	-29	54*	41*	-21	85*
CC(O)CN1CCN(C(=O)CN2C(=O)NC(c3ccccc3)(c3ccccc3)C2=O)CC1 (stereo unspecified)	1	6	6	1	-5	2
CC1CCCCC1NC(=O)C1CCC(CNS(=O)(=O)c2ccc3c(c2)C(C)(C)C(=O)N3C)CC1 (stereo unspecified)	1	9	-5	-9	3	2
CN1CCC(N2CCN(C3CN(Cc4ccccc4)S(=O)(=O)C3)CC2)CC1 (stereo unspecified)	1	0	-6	-11	1	0
CCN(C(=O)c1cccs1)c1nc(-c2ccc(OC)cc2)cs1	-1	4	-10	-5	5	0
Cc1cc(C(C)(C)C)ccc1OCC(=O)N/N=C\c1c(C)n(C)n(-c2ccccc2)c1=O	-2	5	15	1	-3	1
Nc1nc(-c2ccccn2)nc(N)c1Cc1ccc(Cl)cc1Cl	16	-12	2	81*	18	30
Cc1cc(C)n(-c2ncc3c(n2)N(CCO)CCOC3=O)n1	-3	-5	20	4	-11	7
COC(=O)N1C(=O)[C@@](c2ccc(OC)cc2)(C(C)C)N1C(=O)OC	3	13	-3	-4	20*	1
O=C(NCCCn1ccnc1)C(=O)NC1CCCCC1	-1	10	0	-1	19*	0
O=C(CCc1ccccc1)N1CCN(c2ccc([N+](=O)[O-])cc2)CC1	1	29*	2	-1	-4	10
O=C(N/N=C/c1ccccc1)c1ccc(NC(=O)c2ccc(F)cc2)cc1	0	24*	17	16	20*	13
O=C(CCc1nnc2n(Cc3ccc(Cl)cc3)c(=O)c3ccccc3n12)NCCN1CCCC1	-6	-9	4	8	0	-2
CC(=O)O[C@]1(C(C)=O)CCC2C3C=C(C)C4=CC(=O)CC[C@]4(C)C3CC[C@@]21C (stereo partly specified)	-3	1	-4	-22	3	1
CCn1c(SCC(=O)c2cc(OC)ccc2OC)nnc1-c1ccncc1	2	2	1	10	4	-1
